Most compounds without a hit are left out; they make up all but 2.8% or so of the library.
AI-2 QS mod: Vibrio harveyi AI-2 quorum sensing modulation | activity change, % at 7.5 µM | 0.4% of 300,000 active | AID 2094 | Vibrio harveyi JMH597 AI-2 luminescence/OD600 ratio, 9 h; stronger effect = lower value; strain lacks LuxN and CqsS sensors; 0 = neutral-control median; in the data active means activity change below about -75%, passing the limit was not always enough;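 further: luminescence divided by OD600 gain over 9 h not by final OD600 alone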
UBC13 polyUb: human UBC13 polyubiquitination inhibition. P61088. UBC13 polyubiquitin chain formation, TR-FRET. inhibition, % at 20 µM. 0.47% of 330,000 active. AID 485273; in the data active means inhibition above about 45%, passing the limit was not always enough
T cruzi repl: T. cruzi replication inhibition; T. cruzi beta-gal in NIH3T3, luminescence, 90 h; inhibition, % (concentration not given with the values); 1.4% of 300,000 active;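 active means mean inhibition across valid replicates above about 55%, limit read from the data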;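 further: signal also drops with host cell toxicity which is not excluded here; 0% = plate median of DMSO wells and 100% = zero luminescence signal; higher percent means less beta-gal luminescence so fewer parasites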
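System: mouse NIH/3T3 fibroblasts infected with β-gal-expressing T. cruzi Tulahuen C4 / Input: NIH/3T3 cells, 5,000 per well / Buffer or medium: Low-serum DMEM with 2% FBS / Probe or stimulus: 5000 reporter trypomastigotes per well / Schedule: ≥90 h infection period, 3 h prior cell attachment / Measured by: GalScreen luminescence, 60 min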
p-CIP stab down: lowers stability of the mouse p/CIP coactivator protein; F442A p/CIP-EGFP cells, EGFP fluorescence, 16 h; decrease of EGFP signal, % at 10 µM; 0.01% of 290,000 active;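 active means EGFP signal decrease of at least 30% at 10 µM or well 3 SD below plate mean, unless failing retest; inactive means the rest, including hits failing retest or dose response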
PP1 counter: PP1-alpha (human) inhibition in PP5 counter-screen; 0.9% of 320,000 active; inhibition, % at 6.7 µM; purified PP1alpha, OMFP fluorescence; AID 2235;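 active means inhibition above the mean inhibition of all tested compounds plus 3 SD, computed separately for each screening campaign, cut at about 15% in these data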
PP1 inh confirm: confirmation of human PP1 phosphatase inhibitors | purified PP1alpha, OMFP substrate fluorescence | AID 2358 | inhibition, % at 6.7 µM | 52% of 1,900 active | shares compounds with PP1 counter;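 active means mean PP1 inhibition above a set limit taken from the earlier primary screen, cut at about 15% in these data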
PP5 counter: inhibits human PP5 phosphatase in PP1 counter-screen | shares compounds with PP1 counter | purified PP5c, OMFP fluorescence | 4% of 1,900 active | inhibition, % at 6.7 µM;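 active means mean PP5 inhibition over triplicate wells above about 9.5% taken from the earlier PP1 screen, limit read from the data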
An asterisk follows results filed as active.

How did O=C(Nc1nn[nH]n1)c1cccc(Oc2ccccc2)c1 do in these assays?
AI-2 QS mod: 16; UBC13 polyUb: 2; T cruzi repl: 2; p-CIP stab down: -1; PP1 counter: 26*; PP1 inh confirm: 8; PP5 counter: -3

Results for CCc1ccccc1NC(=O)C1CCN(C(=O)c2ccc([N+](=O)[O-])cc2)CC1 ?
AI-2 QS mod: 0; UBC13 polyUb: 3; T cruzi repl: -3; p-CIP stab down: -11; PP1 counter: 2

How did CC(/C=C1\SC(=Nc2cccnc2)NC1=O)=C\c1ccccc1 do in these assays?
AI-2 QS mod: 19; UBC13 polyUb: -13; T cruzi repl: -17; p-CIP stab down: -7; PP1 counter: 2

How did C=C(C)COc1ccc(-c2ncnc(C(F)(F)F)c2-c2ccc(OC)cc2)c(O)c1 do in these assays?
AI-2 QS mod: 7; UBC13 polyUb: -12; T cruzi repl: 15; p-CIP stab down: -2; PP1 counter: -2

What do the screens show for `COCCNC(=O)CN(CCc1ccccc1)S(=O)(=O)c1ccc(Br)cc1`?
AI-2 QS mod: 3; UBC13 polyUb: -2; T cruzi repl: -6; p-CIP stab down: -1; PP1 counter: 33*; PP1 inh confirm: -1; PP5 counter: -1

How did O=C(O)c1ccc(CSc2nc(-c3ccccc3)cc(C(F)(F)F)n2)cc1 do in these assays?
AI-2 QS mod: 18; UBC13 polyUb: -6; T cruzi repl: 5; p-CIP stab down: -6; PP1 counter: 5

Results for CCCn1c(CN2CCN(C(=O)OCC)CC2)nc2c1c(=O)n(C)c(=O)n2C ?
AI-2 QS mod: 7; UBC13 polyUb: -4; T cruzi repl: 4; p-CIP stab down: -6; PP1 counter: 55*; PP1 inh confirm: -5; PP5 counter: -3

What do the screens show for `O=C(Nc1ccccc1C(=O)O)c1cccc(S(=O)(=O)Nc2ccc(Br)cc2)c1`?
AI-2 QS mod: -9; UBC13 polyUb: -16; T cruzi repl: -5; p-CIP stab down: -4; PP1 counter: 18*; PP1 inh confirm: 10; PP5 counter: 0

What do the screens show for `COc1ccc(-n2c(=O)[nH]cc(C(=O)Nc3ccc4c(c3)OCO4)c2=O)cc1OC`?
AI-2 QS mod: 2; UBC13 polyUb: 1; T cruzi repl: 5; p-CIP stab down: -13; PP1 counter: -3

How did Cc1onc(-c2ccccc2)c1C(=O)NC(=S)NNC(=O)c1cc(-c2ccc(F)cc2)n[nH]1 do in these assays?
AI-2 QS mod: -5; UBC13 polyUb: 4; T cruzi repl: 4; p-CIP stab down: 1; PP1 counter: 29*; PP1 inh confirm: 22*; PP5 counter: -1

Results for Cc1ccc(S(=O)(=O)c2cc3c(=O)n4ccccc4nc3n(Cc3ccco3)c2=N)cc1 ?
AI-2 QS mod: 8; UBC13 polyUb: -2; T cruzi repl: 31; p-CIP stab down: -9; PP1 counter: 21*; PP1 inh confirm: 5; PP5 counter: 1

Results for CN(C)N1C(=O)CC(C)(c2ccc([N+](=O)[O-])cc2)C1=O (stereo unspecified) ?
AI-2 QS mod: 18; UBC13 polyUb: 2; T cruzi repl: -8; PP1 counter: 2

What do the screens show for `Cc1onc(-c2ccccc2)c1C(=O)NNC(=S)NC(=O)/C=C/c1cccs1`?
AI-2 QS mod: 3; UBC13 polyUb: -23; T cruzi repl: -1; p-CIP stab down: -2; PP1 counter: 19*; PP1 inh confirm: 9; PP5 counter: 0

How did Cc1ccc(C)c(Cn2nnc3c(=O)[nH]c(C(=O)NCc4ccco4)nc32)c1 do in these assays?
AI-2 QS mod: 13; UBC13 polyUb: -6; T cruzi repl: 8; p-CIP stab down: -7; PP1 counter: 19*; PP1 inh confirm: 4; PP5 counter: -5

How did COc1ccc(NC(=O)COc2ccc(/C=C/c3cc[n+](C)cc3)cc2OC)cc1 do in these assays?
AI-2 QS mod: 8; UBC13 polyUb: 2; T cruzi repl: -1; p-CIP stab down: -5; PP1 counter: 0

High-throughput results deposited in PubChem BioAssay by several laboratories.
